Measured values gathered from unrelated publications.
Each line is one published result; the experiments were not run side by side.
Target: Serine/threonine-protein kinase/endoribonuclease IRE1 (ERN1, Homo sapiens, UniProt O75460)

Structure (SMILES)	observed	action	method	cells	tested at	endpoint	result
Cc1cnc(NC2CCOCC2)nc1-n1cnc(C(=O)NC(CN)c2cc(F)cc(Cl)c2)c1 (stereo not shown)	enzyme activity	inhibitor	radiometric		1 µM	remaining activity	99%
CCN1CCN(Cc2ccc(NC(=O)c3ccc(C)c(Oc4ccnc5[nH]ccc45)c3)cc2C(F)(F)F)CC1	target engagement in cells	inhibitor	chemoproteomics	Huh-7	10 µM	inhibition	-12.6%
Cc1ccc(C(=O)NCc2ccsc2)cc1C#Cc1cn(C(C)C)c2ncnc(N)c12	enzyme activity	inhibitor			1 µM	activity vs control	100%
COc1cccc2c(NCc3ccccc3)nc(-n3c(N)nc4ccccc43)nc12	target engagement in cells	inhibitor	chemoproteomics		20 mM	inhibition	-6.5%
CN(c1ccnc(CNc2nc(Nc3ccc4c(c3)CC(=O)N4)ncc2C(F)(F)F)n1)S(C)(=O)=O	cell-free assay		competition with immobilised ligand		1 µM	remaining binding	49%
Cc1ccc(C(=O)Nc2ccc(CN3CCN(C)CC3)c(C(F)(F)F)c2)cc1C#Cc1cnc2cccnn12	enzyme activity	inhibitor			23.5 nM	remaining activity	81%
CCCCNc1ncc2c(-c3ccc(F)cc3)nn(C[C@H]3CC[C@H](N)CC3)c2n1	target engagement in cells	inhibitor	chemoproteomics		20 mM	inhibition	-1.9%
Cc1cc(NC(=O)c2cccc3cc(-c4cccc5[nH]nc(N)c45)ccc23)ccc1F	enzyme activity	inhibitor			0.1 µM	activity vs control	87%
Cc1ccc(NC(=O)c2ccc(C)c(C(F)(F)F)c2)cc1C#Cc1nn(C2CCC(O)CC2)c2ncnc(N)c12 (stereo not shown)	cell-free assay				10 µM	remaining signal	94%
O=C(Nc1cnn(-c2csc(C(=O)NC3COC3)c2)c1)Nc1ccccc1Cl	enzyme activity	inhibitor			5 µM	remaining activity	94.3%
CN([C@@H]1CCc2c(CC(=O)O)c3ccccc3n2C1)S(=O)(=O)c1ccc(F)cc1	cell-free assay		competition with immobilised ligand		1 µM	remaining binding	94%
Cc1sc(C(=O)NC2COC2)cc1-n1cc(NC(=O)Nc2c(F)cccc2Cl)cn1	enzyme activity	inhibitor			10 µM	remaining activity	94.1%
COc1cc(Cl)c(C(=O)N[C@@H](CN[C@H]2CC[C@@H](N)CC2)Cc2ccc(C#N)cc2)cc1-c1ccc(CN[C@H](C)c2ccc(C)cc2)o1	enzyme activity	inhibitor			1 µM	remaining activity	93%
Nc1ncnc2occ(-c3ccc(NC(=O)Nc4cc(C(F)(F)F)ccc4F)cc3)c12	cell-free assay	inhibitor			20 µM	remaining signal	16%
O=S(=O)(NC1CCC(c2cc(F)ccc2F)(S(=O)(=O)c2ccc(Cl)cc2)CC1)C(F)(F)F (stereo not shown)	cell-free assay		competition with immobilised ligand		1 µM	remaining binding	100%
CN1CC(Oc2cnc(C#N)cc2-c2ccn3nc(NC(=O)C4CC4)cc3c2)C1	enzyme activity	inhibitor			1 µM	inhibition	4%
